Results on 1 molecule are retold here after paper PMC8068522 (European journal of nuclear medicine and molecular imaging, 2019).

The test system of data set [1] is PSMA(+) PC3 PIP cells. The experiment in a line: clonogenic survival assay. Format: cell-based, human. The settings on record: 48 h of incubation, colony formation. The essentials: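 PSMA(+) PC3 PIP and PSMA(−) PC3 flu cells were exposed to HPLC-purified 177Lu radioligands for 48 h at 37 °C, then scored for colony formation (mean ± SD, n = 3). D0 was the activity concentration (kBq/mL) giving 37% survival.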

In another data set the test system is PSMA(+) PC3 PIP tumor. The experiment in a line: tissue biodistribution, PSMA. Type of data set: in vivo, mouse. Particulars: 24 h.
The nature of data set [2]: acute radiotoxicity after 8 weeks. Type of data set: in vivo, male NOD/SCID mice. The settings on record: 8 weeks post-treatment, 111 MBq. In short, it runs like this:
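Tumour-bearing male NOD/SCID mice (PSMA(+) PC3 PIP flank, ~60–85 mm3, 14–18 days post-inoculation) got one 111 MBq tail-vein dose of 177Lu radioligand or saline. At 8 weeks, n = 3 per group underwent complete blood analysis (haemoglobin, white cells, neutrophils, platelets) and necropsy with H&E anatomic pathology at a phenotyping core.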

Data set [3] has as its system PSMA(+) PC3 PIP cells. The experiment in a line: cell uptake and internalization. Format: cell-based, human. The settings on record: initially; per 1 million cells. In short, it runs like this:
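HPLC-purified 177Lu radioligands were incubated with PSMA(+) PC3 PIP cells for 1 h up to 24 h. Total cell-surface uptake and internalized fraction were expressed as percentage incubated dose per 1 million cells, mean ± SD, n = 3. Specificity was checked by blocking with excess (~10 μM) of a known PSMA inhibitor.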

For data set [4], the system named is PSMA(+) PC3 PIP flank tumor model. The experiment in a line: PSMA-targeted radionuclide therapy in flank tumor model. Type of data set: in vivo, male NOD/SCID mice. The settings on record: single 111 MBq i.v.

Where only a bound is given, the exact number is not on record here.

Turning to `O=C([O-])CN1CCN(CC(=O)[O-])CCN(CC(=O)NCC2CCC(C(=O)N[C@@H](Cc3ccc4ccccc4c3)C(=O)NCCCC[C@H](NC(=O)N[C@@H](CCC(=O)O)C(=O)O)C(=O)O)CC2)CCN(CC(=O)[O-])CC1.[177Lu+3]` (some centres unmarked) [177Lu-PSMA-617], in the data set with PSMA(+) PC3 PIP cells [1], the “D0 (37% survival)” value is 24–32 kBq/mL. The kidney uptake with PSMA(+) PC3 PIP tumor was below 0.5 ID/g. For the same molecule, in data set [2], the parotid glands pathology result is “mild changes”; the platelets result is “significantly lower platelets than those in the other treatment groups”; the testes pathology result was “most severe degenerative changes and loss of seminiferous epithelium”. Further, the “cell uptake within PSMA(+) PC3 PIP cells” value in the data set with PSMA(+) PC3 PIP cells [3] is on record as ~ 40 % of the incubated dose. Also, in data set [4], the median survival is given as 130 days and the “mice reaching a relative tumor volume > 4 times the initial volume” value is “only one mouse”.
